Reference: ChEMBL document CHEMBL4513216, “Probing the Open Global Health Chemical Diversity Library for Multistage-Active Starting Points for Next-Generation Antimalarials” (ACS Infect Dis, 2020)

Test: Toxicity liver stage against HepG2, at 10uM
Format: cell-based
Set-up: test concentration 10 uM, cell line HepG2-A16-CD81EGFP
Details: human, HepG2-A16-CD81EGFP cells; read-out: INHIBITION
Outline: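 Uninfected HepG2-A16-CD81EGFP cells, 3 × 10^3 per well, 1536-well, plated on prespotted compound at 10 μM final, parasite-free screening media added to match infected plates; puromycin 10 μM positive, DMSO 0.5% negative; run in parallel with 48 h PbLuc assay at 37 °C, 5% CO2; viability by CellTiter-Glo luminescence, normalized to controls.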

Row | SMILES | cytotoxicity at 10 µM [%]
1 | CN(C)C(=O)Cc1nc(CN2CCOC(Cn3cccn3)C2)cs1 (stereo not given) | 0.743
2 | CN(Cc1nccn1CC(F)(F)F)C(=O)c1ccc(F)cc1F | 3.3
3 | NC(=O)C(CNC(=O)COCC(F)(F)F)Cc1ccc(F)cc1 (stereo not given) | -5.36
4 | Cc1ncsc1C(=O)Nc1cccc(OCC(F)F)n1 | -1.4
5 | CN(Cc1ccc(Cl)s1)C1CCCN(c2cccnn2)C1 (stereo not given) | -4.27
6 | Cc1cn2c(=O)c(-c3ccnc(N[C@@H]4CCOC4)n3)cnc2s1 | -9.19
7 | CC(=O)N1CCC(n2ccc(-c3cnc(N4CCOCC4)nc3)n2)CC1 | -10.4
8 | CCCc1ncc(CN(C)C2CCCN(CCc3ccccc3)C2)cn1 (stereo not given) | 0.301
9 | Cc1nc(CN2CCN(c3cc(CCN)ncn3)CC2)cs1 | -145
10 | CSCCCNC(=O)C(c1cccc(F)c1)N(C)C (stereo not given) | 0.28
11 | O=C(CN1CC(c2ccccc2)CC1=O)NCc1cc2n(n1)CCNC2 (stereo not given) | 1.05
12 | Cc1cc(NCCc2cnccn2)nc(-c2ccccc2O)n1 | 10.9
13 | CCOC(=O)N1CCCC2(CCN(Cc3ccccc3C#N)C2)C1 (stereo not given) | 3.37
14 | CC1=C(C(=O)N(C)Cc2n[nH]c3c2CCCCC3)C(C)NC(=O)N1 (stereo not given) | -0.178
15 | CCOCC1CCN(C(=O)C(c2ccc(F)cc2)N(C)C)CC1 (stereo not given) | 1.31
16 | CC(=O)N1C[C@H](NS(=O)(=O)N2CCOCC2)[C@@H](c2ccc(C)o2)C1 | -1.43
17 | CCCc1nc(C)cc(NC(C)Cc2cnccn2)n1 (stereo not given) | -0.166
18 | O=C(O)c1ccc(CNC(=O)C2CCN(C(=O)C3CCC3)CC2)s1 | 0.993
19 | CN1CCC(N(Cc2ccncc2)C(=O)COCC2CCCCO2)CC1 (stereo not given) | -150
20 | NC(=O)NCC(=O)N1CCCC(c2nccn2CC2CCC2)C1 (stereo not given) | -4.59
21 | Cc1ccsc1S(=O)(=O)N1CCc2c(c(C(=O)O)nn2CC2CC2)C1 | -0.714
22 | CCOC(=O)N1CCC(NC(C)c2ccccc2-n2cccn2)CC1 (stereo not given) | -7.28
23 | O=C(NCc1nc(C2CCCCC2)no1)C1CC(=O)N(C2CCCC2)C1 (stereo not given) | 0.761
24 | N#Cc1cccc(N2CCC3(CCC(=O)N(CCCO)C3)CC2)n1 | 2.11
25 | Cc1c[nH]c(CN(C)C(=O)c2ccc(CSc3nnc[nH]3)o2)n1 | 1.12
26 | N#Cc1cccc(N2CCC3(CCC(=O)N(CC(N)=O)C3)CC2)n1 | 3.14
27 | CN(C)C(=O)N1CCn2nc(CNC(=O)CCC(F)(F)F)cc2C1 | 5.6
28 | NC(=O)c1cc(C2CCCN(C(=O)CCc3cccs3)C2)n[nH]1 (stereo not given) | 2.33

Row | SMILES | cytotoxicity at 10 µM [%]
29 | Cc1csc(N2CCN(C(=O)C(C(C)C)n3cncn3)CC2)n1 (stereo not given) | -13.1
30 | CC(C)c1nnc2n1CCN(Cc1nc(-c3ccoc3)no1)C2 | -3.69
31 | Cc1cc(C(=O)NCc2ccnc(N3CCN(C)CC3)c2)no1 | -6.63
32 | Cc1nc2ccccc2c(=O)n1CCC(=O)N1CCCC1 | -10
33 | COc1ccc(NC(=O)N(C)Cc2ccsc2)cn1 | -2.36
34 | CCNc1cc2c(nn1)CCN(C(=O)CC1CCCC1)C2 | -3.87
35 | CCNc1cc2c(nn1)CCN(C(=O)c1cc3ccccc3o1)C2 | 3.88
36 | Cn1ccc(C(=O)NCc2ccc(N3CCCCCC3)nc2)cc1=O | -3.18
37 | COCCc1noc(CN2CCCC2c2c(C)nn(C)c2OC)n1 (stereo not given) | -2.36
38 | CCn1cnnc1CNC(=O)N1CCC(O)CC1 | -4.86
39 | O=C(NCCc1ccc(Cl)s1)N1CCS(=O)(=O)CC1 | 1.92
40 | Cc1ccccc1OCC(O)CN1CCC(Cn2cccn2)CC1 (stereo not given) | -0.972
41 | Cc1ccc(F)c(S(=O)(=O)NCc2cccc(C(=O)N3CCCC3)c2)c1 | -11.1
42 | Cc1cnn(CC2CCCN2C(=O)c2ccc3[nH]c(=O)[nH]c3c2)c1 (stereo not given) | -3.98
43 | CCn1cc(NC(=O)NCCN2CCc3ccccc3C2)cn1 | -2.87
44 | Cc1nc(C)n(C2CCCN(C(=O)c3cccnc3NC(C)C)C2)n1 (stereo not given) | -2.28
45 | CN(C)c1ncccc1C(=O)N1CCCN(c2cccnn2)CC1 | 9.41
46 | Cc1nc(CN(C)C2CCN(CC(=O)N3CCOCC3)C2)no1 (stereo not given) | -4.91
47 | O=C([C@H]1CCCO1)N1CCC2(CC1)CNCc1ccccc12 | -2.57
48 | CS(=O)(=O)N1CC2(CCN(C(=O)c3ccncc3)CC2)c2ccccc21 | 2.23
49 | O=S(=O)(C1CC1)N1CC[C@]2(C[C@@H](Oc3ccccn3)CO2)C1 | -10.4
50 | CCS(=O)(=O)N1CCO[C@H]2[C@H](Oc3ncccc3F)CC[C@@H]21 | 2.63
51 | CC(=O)N1[C@H](CN(C)C)C[C@@H]2CN(C(=O)c3ccno3)CC[C@@H]21 | 4.35
52 | CN(C)C(=O)CN1C(=O)CCC12CCN(Cc1ccsc1)CC2 | -3.13
53 | c1cnc2c(c1)cc([C@H]1CCCO1)n2CCN1CCCC1 | 0.975
54 | CCCC12CN3CC(CCC)(CN(C1)C3c1[nH]c(=O)[nH]c(=O)c1C)C2=O (stereo not given) | 4.17
55 | O=C(c1c[nH]c(=O)cn1)N1C[C@H]2CC[C@@H](C1)N(Cc1ccccc1)C2 | -126
